Experimental data published in paper PMC9394215 (Journal for Immunotherapy of Cancer, 2022).

Assays:
human CD39 = target: T1, human CD39 (Homo sapiens, UniProt P49961); experiment: CE-UV; type: biochemical
T1 sequence (P49961 1-510): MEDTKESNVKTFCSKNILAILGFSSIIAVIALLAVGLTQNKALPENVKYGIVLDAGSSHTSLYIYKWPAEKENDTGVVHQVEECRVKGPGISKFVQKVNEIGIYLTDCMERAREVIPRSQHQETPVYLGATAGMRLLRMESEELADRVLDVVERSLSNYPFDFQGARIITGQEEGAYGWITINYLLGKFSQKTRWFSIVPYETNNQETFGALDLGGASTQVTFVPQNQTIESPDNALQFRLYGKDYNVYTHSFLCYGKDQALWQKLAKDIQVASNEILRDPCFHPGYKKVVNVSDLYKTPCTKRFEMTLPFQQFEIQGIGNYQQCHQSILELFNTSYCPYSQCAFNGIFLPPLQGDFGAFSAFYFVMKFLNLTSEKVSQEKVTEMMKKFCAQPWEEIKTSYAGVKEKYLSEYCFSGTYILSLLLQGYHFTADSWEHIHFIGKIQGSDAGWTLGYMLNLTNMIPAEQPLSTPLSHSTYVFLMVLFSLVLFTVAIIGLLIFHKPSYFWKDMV
Method in brief: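 Recombinant human CD39 (COS-7 membranes) was incubated with test compound (0.1–300 µM) and 100 µM ATP. Buffer: 10 mM HEPES, 2 mM CaCl2, 1 mM MgCl2, pH 7.4; 30 min at 37°C. Reactions were stopped by heating 10 min at 90°C. ATP, ADP and AMP were separated by capillary electrophoresis with UV detection.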

NTPDase2 = target: T2, NTPDase2 (Homo sapiens, UniProt Q9Y5L3); experiment: Malachite green assay, NTPDase2 in COS-7 cell membranes; type: biochemical
T2 sequence (Q9Y5L3 1-495): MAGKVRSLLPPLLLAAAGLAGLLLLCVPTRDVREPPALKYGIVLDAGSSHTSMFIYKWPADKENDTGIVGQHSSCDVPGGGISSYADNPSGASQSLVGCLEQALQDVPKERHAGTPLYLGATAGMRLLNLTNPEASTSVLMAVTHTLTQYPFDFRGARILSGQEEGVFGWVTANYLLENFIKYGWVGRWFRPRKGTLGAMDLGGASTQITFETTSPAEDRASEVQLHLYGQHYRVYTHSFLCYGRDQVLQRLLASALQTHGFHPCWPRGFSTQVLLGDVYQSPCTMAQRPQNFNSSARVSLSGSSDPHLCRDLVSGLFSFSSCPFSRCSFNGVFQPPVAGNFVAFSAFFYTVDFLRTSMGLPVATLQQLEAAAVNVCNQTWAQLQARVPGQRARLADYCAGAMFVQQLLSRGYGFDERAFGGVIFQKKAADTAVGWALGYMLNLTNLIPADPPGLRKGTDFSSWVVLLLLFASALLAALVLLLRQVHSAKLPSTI
Method in brief: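 Human NTPDase2, -3 or -8 was expressed in COS-7 membranes (ca. 100 ng protein, adjusted for 10–20% substrate conversion). Enzyme was preincubated 5 min at 37°C with test compound (50 µM single point, or 0.1–300 µM for curves). It was then incubated 15 min at 37°C with 100 µM ATP in HEPES/CaCl2/MgCl2, pH 7.4, ≤2% DMSO. Malachite green absorbance at 600 nm was corrected by a denatured-enzyme blank; n=3.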

NPP1 = target: T3, NPP1 (Homo sapiens, UniProt P22413); experiment: NPP1 assay; type: biochemical
T3 sequence (P22413 98-925 limits assumed): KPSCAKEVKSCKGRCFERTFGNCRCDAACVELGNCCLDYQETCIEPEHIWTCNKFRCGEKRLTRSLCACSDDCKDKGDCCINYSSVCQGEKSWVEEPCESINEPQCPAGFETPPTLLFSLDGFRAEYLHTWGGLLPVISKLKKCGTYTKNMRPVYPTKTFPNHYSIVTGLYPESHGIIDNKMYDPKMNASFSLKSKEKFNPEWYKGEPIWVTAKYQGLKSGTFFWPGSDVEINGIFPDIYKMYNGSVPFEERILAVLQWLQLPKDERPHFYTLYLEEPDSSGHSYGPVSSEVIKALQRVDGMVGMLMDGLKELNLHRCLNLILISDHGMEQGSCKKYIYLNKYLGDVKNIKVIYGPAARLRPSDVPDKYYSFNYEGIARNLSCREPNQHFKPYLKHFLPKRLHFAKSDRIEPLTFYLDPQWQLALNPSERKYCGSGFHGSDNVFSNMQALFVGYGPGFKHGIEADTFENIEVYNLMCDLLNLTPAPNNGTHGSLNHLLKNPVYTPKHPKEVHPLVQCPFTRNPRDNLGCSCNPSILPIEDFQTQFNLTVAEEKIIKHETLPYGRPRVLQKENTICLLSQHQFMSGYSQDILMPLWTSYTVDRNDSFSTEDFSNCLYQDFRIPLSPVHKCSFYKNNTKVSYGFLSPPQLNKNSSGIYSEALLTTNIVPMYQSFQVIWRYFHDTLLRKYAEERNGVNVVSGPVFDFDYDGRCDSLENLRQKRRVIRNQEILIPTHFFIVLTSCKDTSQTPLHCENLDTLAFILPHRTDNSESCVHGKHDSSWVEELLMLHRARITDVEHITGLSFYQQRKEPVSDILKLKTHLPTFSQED
Method in brief: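 Crude soluble NPP1 (800 ng, Sf9-expressed) was incubated with 50 µM test compound, 2% DMSO and 300 µM ATP. Buffer: 10 mM CHES, pH 9.0, 2 mM CaCl2, 1 mM MgCl2; 30 min at 37°C with shaking. The reaction was stopped by 5 min at 90°C, then cooled on ice. Product AMP was quantified by capillary electrophoresis.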

human PBMCs = experiment: HPLC assay of AMPase activity; type: cell-based; conditions: 1-100 µM ceritinib; 1 µM eAMP
Method in brief: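 PBMCs were isolated from buffy coats by density gradient. Cells (2×10^5) were pretreated with test compound (1, 10, 50, 100 µM) for 15 min at 37°C, then given 1 µM eATP (ATPase) or eAMP (AMPase) for 30 min at 37°C. Cells were removed and supernatants 10 kDa-filtered. Etheno-nucleotides were quantified by reversed-phase C8 HPLC (phosphate pH 6.0/methanol gradient; fluorescence 230/410 nm) against standards; singlets, n=2–3.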

TNBC (MDA-MB-231) cells = experiment: Extracellular eATP hydrolysis on live TNBC cells; type: cell-based, human; conditions: 1, 10, 100 µM, significant at 10 µM, 20 µM eATP
[1] = cited from earlier work
[2] = read-out: % inhibition at 50 µM

IC50 (human CD39): 13.7 ± 0.6 µM | IC50 (NTPDase2): > 50 µM | inhibition at 50 µM (NTPDase2; [2]): -8% | IC50 (NPP1): > 50 µM | inhibition at 50 µM (NPP1; [2]): 8%
Compound: Cc1cc(Nc2ncc(Cl)c(Nc3ccccc3S(=O)(=O)C(C)C)n2)c(OC(C)C)cc1C1CCNCC1 [ceritinib, Ceritinib]
effect on hydrolysis of eAMP by PBMCs (human PBMCs): only a minor effect | inhibition of hydrolysis of eATP added to live cells (TNBC (MDA-MB-231) cells): concentration-dependent inhibition | metabolic stability [1]: metabolically highly stable
